From article PMC6005736 (Leukemia & lymphoma, 2017)
Entries after “also recorded” stand apart in the source; their conditions may differ.

Key:
[1] = molecular target: Runt domain - CBFβ interaction (Homo sapiens, UniProt Q01196); test: FRET assay of Cerulean-Runt domain and Venus-CBFβ binding
Outline: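 Purified Cerulean-Runt domain and Venus-CBFβ fusion proteins were used in a competition FRET format. Test compounds displace CBFβ binding to the Runt domain. Initial screening of compounds was at 200 µM.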

[2] = system: normal bone marrow mononuclear cells (BM-MNCs); test: CFU-C assay, normal human bone marrow mononuclear cells; format: cell-based; conditions: methylcellulose, colonies counted 14 days after plating
[3] = system: t(8;21) positive human AML samples; test: CFU-C assay, primary human t; format: cell-based; conditions: five samples, methylcellulose, colonies counted 14 days after plating
Outline: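 Primary AML specimens (pheresis or bone marrow mononuclear cells) were plated in methylcellulose with various test compound concentrations. Colonies were scored 14 days after plating. Triplicate cultures per concentration, two experiments. Significance versus DMSO by one-way ANOVA with Dunnett's multiple-comparison test.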

Jurkat = test: MTT cell viability assay, Jurkat; format: cell-based, human; conditions: 48 hours
Outline: (§1)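 Leukemia cell lines were treated with test compound, with DMSO vehicle and staurosporine positive-control arms, and viability was read by MTT. Mean of triplicates ± SD, two independent experiments. One-way ANOVA excluding staurosporine, then Dunnett's test against DMSO-treated cells (P ≤ 0.05).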

Cerulean-Runt domain = test: Saturation transfer difference; format: binding; conditions: STD NMR
720 T-ALL cells = test: qPCR gene expression in 720 T-ALL cells; format: cell-based, mouse; conditions: 720 T-ALL cells treated for 16 hours
Outline: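 720 T-ALL cells were exposed to test compound for 16 h and transcript levels quantified by qPCR relative to DMSO-treated cells. Triplicate means ± SD, two experiments. One-way ANOVA with Dunnett's comparison against DMSO.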

[4] = system: normal mouse bone marrow cells; test: CFU-C assay, normal mouse bone marrow cells; format: cell-based; conditions: methylcellulose, colonies counted 7 days after plating
[5] = system: AML1-ETO9a + NRas^G12D AML cells; test: CFU-C assay, murine AML1-ETO9a + NRasG12D AML cells; format: cell-based, mouse; conditions: methylcellulose, colonies counted 7 days after plating
Outline: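 Leukemic cells came from a secondary recipient of spleen cells. The primary recipient had received fetal liver cells transduced with AML1-ETO9a and NRasG12D retroviruses. 20,000 cells were plated in methylcellulose with various test compound concentrations (DMSO final 0.2%). Colonies were counted at day 7. Triplicates per concentration, two experiments, SD. One-way ANOVA with Dunnett's test versus DMSO.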

Kasumi-1 cells [6] = test: DAPI flow cytometry of dead/live Kasumi-1 cells; format: cell-based, human; conditions: 48 hours in culture
Kasumi-1 cells [7] = test: MTT cell viability assay, Kasumi-1; format: cell-based, human; conditions: 48 hours in culture
Outline: as §1

720 T-ALL cell line = test: MTT cell viability assay, 720 T-ALL; format: cell-based, mouse; conditions: 48 hours
Outline: as §1

8946 T-ALL cell line = test: MTT cell viability assay, 8946; format: cell-based, murine; conditions: 48 hours
Outline: as §1

[8] = system: hematopoietic stem and progenitor cell (HSPC) formation in zebrafish embryos; test: HSPC formation in zebrafish embryos; format: in vivo
CBFβ-Runx = conditions: ref [44]; cited from earlier work

Chain of Runt domain - CBFβ interaction (Q01196 50-178 limits assumed): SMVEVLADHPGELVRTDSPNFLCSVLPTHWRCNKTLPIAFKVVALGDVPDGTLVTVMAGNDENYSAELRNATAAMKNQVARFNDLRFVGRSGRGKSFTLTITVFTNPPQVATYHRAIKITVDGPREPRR

## Sc1nnc(-c2ccccc2)s1 [4b, 5-phenyl-1,3,4-thiadiazole-2(3H)-thione]
[1]
  IC50: 11 ± 1.3 µM

## CSc1nnc(-c2ccccc2F)s1 [6a, 2-(2-fluorophenyl)-5-(methylthio)-1,3,4-thiadiazole]
[1]; Cerulean-Runt domain and Venus-CBFβ at 100 nM
  activity in the FRET assay: complete loss of activity

## S=c1[nH]nc(-c2ccc(-c3cccc(Cl)c3)o2)s1 [AI-8–45]
[2]
  colony numbers of normal bone marrow mononuclear cells: but not that of normal bone marrow mononuclear cells
[3]
  colony numbers of t(8;21) positive human AML samples: significantly reduced the colony numbers
Jurkat
  growth of Jurkat cells (MTT): significantly reduced the growth; also recorded: inhibit proliferation
Cerulean-Runt domain
  saturation transfer effect / binding to Runt domain: in close contact with the protein
720 T-ALL cells
  expression of Deptor, Cdkn1a, Dhcr24, Cebpa, Csf1r (qPCR): affected
[4]
  colony formation by normal mouse bone marrow cells: Neither AI-8–45 nor AI-9–54 had any effect
[5]
  colony formation of AML1-ETO9a + NRasG12D AML cells: significantly reduced colony formation
Kasumi-1 cells [6]
  percentage of DAPI-positive dead cells: statistically significant and dose-dependent increase
Kasumi-1 cells [7]
  growth of Kasumi-1 cells (MTT): significantly reduced the growth; also recorded: inhibit proliferation
720 T-ALL cell line
  growth of 720 T-ALL cells (MTT): significantly reduced the growth; also recorded: inhibit proliferation
8946 T-ALL cell line
  growth of 8946 T-ALL cells (MTT): significantly reduced the growth; also recorded: inhibit proliferation
[8]; Tg(kdrl:dsred;cmyb:egfp) embryos, 2.5 µM, 12 to 36 hpf, flow cytometry
  Flk1:dsRed+Myb:Gfp+ HSPCs in the VDA at 36 hpf: decreased
[8]; Tg(−6.0itga2b:egfp) embryos, treated 18 to 48 hpf, compared to AI-7–54 treated controls
  number of CD41:Gfp+ HSPCs in the CHT at 48 hpf: decreased

## O=C1CN=C(c2ccc[nH]2)c2cc(Cl)ccc2N1 [Ro5-3335]
CBFβ-Runx
  inhibitor of CBFβ-Runx: inhibitor of CBFβ-Runx
